ChEMBL document CHEMBL1135669, “Improving the oral efficacy of CNS drug candidates: discovery of highly orally efficacious piperidinyl piperidine M2 muscarinic receptor antagonists” (J Med Chem, 2002)
The source made the active and inactive calls.

Tests used:
Rattus norvegicus [1] = test: ACh released compared with baseline (100%) in rat striatum after peroral administration (0-2 h,10 mg/kg, 20% HPbetaCD) using microdialysis assay; assay type: functional
Method in brief: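 Rat striatal microdialysis: single oral dose of 10 mg/kg in 20% HPβCD vehicle. ACh in dialysate collected from 0 to 2 h, expressed as % of preinjection baseline (baseline = 100%). ACh release is measured in the presence of neostigmine. Stimulation over baseline was judged by Duncan's Multiple Range Statistic.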

[2] = Area under curve (high throughput single measurement) after peroral administration (10 mg/kg, 0-6 hr) in rat was determined; conditions: in vivo, po
Rattus norvegicus [3] = test: Orally active dose in passive avoidance response (PAR); assay type: functional
Method in brief: (§1)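 Rat passive avoidance response, a reference-memory cognitive paradigm, with oral dosing. The value is the orally active dose in mg/kg, defined as a significant change in latency over vehicle (4% MC), p < 0.05 by Dunnett's T test, n = 36.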

Rattus norvegicus [4] = test: ACh released compared with baseline (100%) in rat striatum after iv administration (0-2 h,10 mg/kg, 20% HPbetaCD) using microdialysis assay; assay type: functional
Rattus norvegicus [5] = test: Orally active dose in passive avoidance response (PAR); inactive; assay type: functional, organism-based; method in brief: as §1
[6] = target: T1, Muscarinic acetylcholine receptor M2 (Homo sapiens, UniProt P08172); test: Binding affinity for human Muscarinic acetylcholine receptor M2
T1 sequence (P08172 whole entry): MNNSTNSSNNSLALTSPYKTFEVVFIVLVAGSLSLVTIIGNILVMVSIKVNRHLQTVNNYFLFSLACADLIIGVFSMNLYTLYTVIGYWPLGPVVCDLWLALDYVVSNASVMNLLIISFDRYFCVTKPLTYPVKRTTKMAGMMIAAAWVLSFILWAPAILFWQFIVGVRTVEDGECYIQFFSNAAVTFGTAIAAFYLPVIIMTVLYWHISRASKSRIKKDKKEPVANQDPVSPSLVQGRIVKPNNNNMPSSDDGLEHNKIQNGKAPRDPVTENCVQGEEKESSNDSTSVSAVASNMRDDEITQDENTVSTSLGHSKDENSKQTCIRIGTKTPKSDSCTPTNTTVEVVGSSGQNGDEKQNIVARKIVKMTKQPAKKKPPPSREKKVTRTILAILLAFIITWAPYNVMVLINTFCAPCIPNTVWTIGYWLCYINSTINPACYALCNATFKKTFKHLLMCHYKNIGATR

Homo sapiens = species: Homo sapiens; test: Percent of Parent compound remaining after 20 min incubation with human liver microsomes (Human microsomal stability); assay type: functional
Method in brief: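 Compounds at 10 μg/mL were incubated with human liver microsomes for 20 min. Metabolic stability is reported as % parent compound remaining.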

Row | SMILES | Activity (Rattus norvegicus [1]) [%] | Ki [6] [nM] | other results
1 | Cc1cccc(C(=O)N2CCC(N3CCC(Cc4ccc(S(=O)(=O)c5cccc(Cl)c5)cc4)CC3)CC2)c1N [SCH-211803] | 180 |  | AUC at 6 h [2]: 908 ng·h/mL; PAR (Rattus norvegicus [3]): 0.001 mg/kg
2 | CC(C)Sc1ccc(CC2CCN(C3CCN(C(=O)c4cccc5ccccc45)CC3)CC2)cc1 | 110 |  | Activity (Rattus norvegicus [4]): 210%; Activity (Rattus norvegicus [5]): inactive
3 | COc1ccc(S(=O)(=O)c2ccc(C3(C4CCN(C5CCN(C(=O)c6ccc(F)c7ccccc67)CC5)CC4)OCCO3)cc2)cc1 | 180 |  | PAR (Rattus norvegicus [3]): 0.1 mg/kg
4 | CC(=C1CCN(C2CCN(C(=O)c3cccc(C)c3N)CC2)CC1)c1ccc([S+]([O-])C(C)C)cc1 (single isomer, unassigned; (-)) |  | 12 | 
5 | CC(C)S(=O)(=O)c1ccc(CC2CCN(C3CCN(C(=O)c4ccc(F)c5ccccc45)CC3)CC2)cc1 |  | 221 | 
6 | CC(=C1CCN(C2CCN(C(=O)c3cccc(C)c3N)CC2)CC1)c1ccc([S+]([O-])C(C)C)cc1 (stereo in doubt; 14) [listing 1 of 2 here] |  | 6.6 | 
7 | CC(=C1CCN(C2CCN(C(=O)c3cccc(C)c3N)CC2)CC1)c1ccc([S+]([O-])C(C)C)cc1 (stereo in doubt; 14) [listing 2 of 2 here] |  |  | Activity (Homo sapiens): 64%
8 | CC(=C1CCN(C2CCN(C(=O)c3ccc(F)c4ccccc34)CC2)CC1)c1ccc([S+]([O-])C(C)C)cc1 (single isomer, unassigned; (+)) | 179 | 1.3 | 
9 | CC(=C1CCN(C2CCN(C(=O)c3ccc(F)c4ccccc34)CC2)CC1)c1ccc([S+]([O-])C(C)C)cc1 (stereo in doubt; 13) [listing 1 of 2 here] |  | 2.7 | 
10 | CC(=C1CCN(C2CCN(C(=O)c3cccc(C)c3N)CC2)CC1)c1ccc(S(=O)(=O)C(C)C)cc1 |  | 32 | Activity (Homo sapiens): 80%
11 | CC(=C1CCN(C2CCN(C(=O)c3ccc(F)c4ccccc34)CC2)CC1)c1ccc([S+]([O-])C(C)C)cc1 (single isomer, unassigned; (-)) | 155 | 2.4 | 
12 | CC(=C1CCN(C2CCN(C(=O)c3cccc(C)c3N)CC2)CC1)c1ccc([S+]([O-])C(C)C)cc1 (single isomer, unassigned; (+)) | 225 | 0.89 | PAR (Rattus norvegicus [3]): 0.0001 mg/kg
13 | CC(=C1CCN(C2CCN(C(=O)c3ccc(F)c4ccccc34)CC2)CC1)c1ccc(S(=O)(=O)C(C)C)cc1 |  | 9.6 | Activity (Homo sapiens): 74%
14 | CC(=C1CCN(C2CCN(C(=O)c3ccc(F)c4ccccc34)CC2)CC1)c1ccc([S+]([O-])C(C)C)cc1 (stereo in doubt; 13) [listing 2 of 2 here] |  |  | Activity (Homo sapiens): 66%
